ED50 and Activity data for one molecule are collected here from ChEMBL document CHEMBL1177700, “Discovery of bishomo(hetero)arylpiperazines as novel multifunctional ligands targeting dopamine D(3) and serotonin 5-HT(1A) and 5-HT(2A) receptors” (J Med Chem, 2010).

Structures are written as SMILES. Activity calls are given as the source filed them. No cut-off for these calls is given here.

The subject of assay [1] is Mus musculus. The assay is described as follows: Antipsychotic activity in ip dosed NMRI mouse assessed as reduction in methamphetamine-induced locomotor activity administered 30 mins prior to testing measured for 60 mins. Format: functional. The essentials:
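Mice were made hyperactive by methamphetamine pretreatment, then dosed with the compound. Read-out was locomotor hypermotility. Doses ranged from 0.3 to 30 mg/kg.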

In assay [2] the test system is Mus musculus. The experiment in a line: Antipsychotic activity in ip dosed NMRI mouse assessed as reduction in spontaneous exploratory locomotor activity administered 30 mins prior to testing measured for 60 mins. It is filed as functional.
The subject of assay [3] is Mus musculus. The assay is described as follows: Antipsychotic activity in NMRI mouse assessed as inhibition of PCP-induced locomotor activity at 3 mg/kg, ip administered 30 mins prior to testing measured for 60 mins. The arrangement: dose 3 mg/kg. Format: functional, organism-based.
Assay [4] concerns Mus musculus. The assay is described as follows: Antipsychotic activity in NMRI mouse assessed as reduction of PCP-induced locomotor activity at 10 mg/kg, ip administered 30 mins prior to testing measured for 60 mins. The arrangement: dose 10 mg/kg. Format: functional, organism-based.

As for `CN1CCN(C2=Nc3cc(Cl)ccc3Nc3ccccc32)CC1` [CLOZAPINE], the values for the ED50 in assay [1] and in assay [2] were 2.5 mg/kg and 2.4 mg/kg, respectively. The result in assay [3] and in assay [4] was Active.
